The nature of one data set: in vivo. As to conditions: mouse.
The subject of a further data set is Vero. As to the kind of experiment: Cytotoxicity against African green monkey Vero cells after 2 to 4 days by MTT assay. Type of data set: cell-based. As to conditions: chlorocebus sabaeus. The method in brief: (§1)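 Cytotoxicity in human PBM cells, Vero (African green monkey kidney epithelial) cells and CEM (human T-cell-derived line) cells, with compounds tested up to 100 μM.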

Data set [1] relates to PBMC. As to the kind of experiment: Cytotoxicity against human PBMC after 2 to 4 days by MTT assay. In kind it is cell-based. The method, boiled down:
as §1

The test system of a further data set is HepG2. The experiment in a line: Cytotoxicity against human HepG2 cells after 2 to 4 days by neutral red dye uptake assay. In kind it is cell-based.
For the next data set, the system named is Huh-7. The experiment in a line: Cytotoxicity against human HuH7 cells after 2 to 4 days by MTT assay. Type of data set: cell-based.
A further data set concerns CCRF-CEM. The experiment in a line: Cytotoxicity against human CEM cells after 2 to 4 days by MTT assay. Type of data set: cell-based. The method in brief:
as §1

Another data set deals with Hepatitis B virus. The experiment in a line: Antiviral activity against Hepatitis B virus infected in human HepAD38 cells after 5 days. Type of data set: functional, organism-based. As to conditions: HePAD38, 120 h.
Data set [2] concerns Human immunodeficiency virus 1. The experiment in a line: Antiviral activity against Human immunodeficiency virus 1 LAI infected in PHA-stimulated human PBMC. In kind it is functional, organism-based.
Data set [3] has as its system PBMC. As to the kind of experiment: Drug metabolism in human PBMC assessed as 6-cyclopropylamino purine dioxolane triphosphate level measured per 10^6 cells at 50 uM after 4 hrs by LC-MS/MS analysis. In kind it is ADME, cell-based.
The subject of data set [4] is PBMC. The experiment in a line: Drug metabolism in human PBMC assessed as dioxolane-A triphosphate level measured per 10^6 cells at 50 uM after 4 hrs by LC-MS/MS analysis. In kind it is ADME, cell-based. Further details: unit: pmol/10^6 cells.

Structures are written as SMILES.

Regarding `Oc1ccccc1` [PHENOL], in the data set “in vivo”, the LD50 amounted to 270 mg/kg.
Regarding `CC(C)OC(=O)CCc1ccccc1OP(=O)(N[C@@H](C)C(=O)OC(C)C)OC[C@@H]1OC[C@H](n2cnc3c(NC4CC4)ncnc32)O1` (stereo partly drawn), the CC50 was over 100 µM with Vero; over 100 µM in the data set on PBMC [1]; over 100 µM in the data set on HepG2; 57 µM with Huh-7; 84 µM in the data set on CCRF-CEM. Further, the EC50 was over 10 µM in the data set on Hepatitis B virus and 11 µM in data set [2].
As to `OC[C@@H]1OC[C@H](n2cnc3c(NC4CC4)ncnc32)O1`, the CC50 with Vero, in the data set on PBMC [1], in the data set on HepG2, in the data set on Huh-7 and in the data set with CCRF-CEM was over 100 µM each time. Also, the EC50 with Hepatitis B virus was over 10 µM; in data set [2] it was 92 µM.
As for `CCOC(=O)[C@H](C)NP(=O)(OC[C@@H]1OC[C@H](n2cnc3c(NC4CC4)ncnc32)O1)Oc1ccccc1` (stereo partly drawn), the CC50 in the data set with Vero, in the data set with PBMC [1], in the data set on HepG2, with Huh-7 and with CCRF-CEM was over 100 µM in each case. The Drug metabolism in the data set on PBMC [3] came to 0.13 pmol; in the data set with PBMC [4], 0.11 pmol. The EC50 in the data set on Hepatitis B virus amounted to 0.8 µM; in [2], 0.086 µM.
For the molecule `CCOC(=O)[C@H](C)NP(=O)(OC[C@@H]1OC[C@H](n2cnc3c(OC)ncnc32)O1)Oc1ccccc1` (stereo partly drawn), the CC50 in the data set on Vero was over 100 µM; in the data set on PBMC [1] it was over 100 µM; with HepG2 it was over 100 µM; with Huh-7, 80 µM; in the data set with CCRF-CEM it was over 100 µM. In addition, the EC50 was over 10 µM in the data set on Hepatitis B virus and 0.34 µM in data set [2].
In the case of `CCOC(=O)CCc1ccccc1OP(=O)(N[C@@H](C)C(=O)OCC)OC[C@@H]1OC[C@H](n2cnc3c(N)ncnc32)O1` (stereo partly drawn), the CC50 was 36 µM in the data set with Vero; 12 µM with PBMC [1]; over 100 µM with HepG2; 12 µM with Huh-7; 53 µM in the data set with CCRF-CEM. Further, the EC50 in the data set with Hepatitis B virus is 0.3 µM; in data set [2] it was 0.0033 µM. The Drug metabolism with PBMC [4] amounted to 90 pmol.
In the case of `CCOC(=O)[C@H](C)NP(=O)(OC[C@@H]1OC[C@H](n2cnc3c(N)ncnc32)O1)Oc1ccccc1` (stereo partly drawn), the CC50 was 80 µM with Vero; 2 µM in the data set with PBMC [1]; over 100 µM in the data set on HepG2; 7.3 µM in the data set on Huh-7; 18 µM in the data set on CCRF-CEM. In addition, the EC50 is 0.03 µM with Hepatitis B virus and 0.00056 µM in data set [2]. For the same molecule, the Drug metabolism in the data set on PBMC [4] is recorded as 200 pmol.
Regarding `CCOC(=O)CCc1ccccc1OP(=O)(N[C@@H](C)C(=O)OCC)OC[C@@H]1OC[C@H](n2cnc3c(NC4CC4)ncnc32)O1` (stereo partly drawn), the CC50 in the data set on Vero was over 100 µM; in the data set with PBMC [1], over 100 µM; in the data set with HepG2, over 100 µM; in the data set with Huh-7 it was 65 µM; with CCRF-CEM, over 100 µM. Besides, the Drug metabolism with PBMC [3] came out at 0.19 pmol; in the data set on PBMC [4] it was 0.14 pmol. The values for the EC50 (in the data set with Hepatitis B virus; in [2]) were over 10 µM and 0.77 µM, respectively.
In the case of `CCOC(=O)CCc1ccccc1OP(=O)(N[C@@H](C)C(=O)OCC)OC[C@@H]1OC[C@H](n2cnc3c(OC)ncnc32)O1` (stereo partly drawn), the CC50 in the data set with Vero was 93 µM; in the data set on PBMC [1] it was over 100 µM; in the data set on HepG2, over 100 µM; with Huh-7, 80 µM; in the data set on CCRF-CEM, over 100 µM. The EC50 is over 10 µM in the data set on Hepatitis B virus and 0.42 µM in data set [2].
Regarding `Nc1ncnc2c1ncn2[C@H]1CO[C@@H](CO)O1`, in the data set on PBMC [4], the Drug metabolism was determined as 0.18 pmol.
For the molecule `Nc1nc(N)c2ncn([C@H]3CO[C@@H](CO)O3)c2n1` [AMDOXOVIR], the 50% cytotoxic concentration (CC50) in the data set with Vero, in the data set with PBMC [1], with HepG2, with Huh-7 and in the data set with CCRF-CEM was over 100 µM throughout. Moreover, the results for the EC50 (in the data set with Hepatitis B virus; in data set [2]) were over 9 µM and 0.4 µM, respectively.
With `COc1ncnc2c1ncn2[C@H]1CO[C@@H](COP(=O)(N[C@@H](C)C(=O)OC(C)C)Oc2ccccc2CCC(=O)OC(C)C)O1` (stereo partly drawn), the CC50 in the data set on Vero is over 100 µM; in the data set with PBMC [1], over 100 µM; with HepG2 it was over 100 µM; in the data set on Huh-7 it was 52 µM; in the data set on CCRF-CEM it was over 100 µM. Further, the results for the EC50 (in the data set on Hepatitis B virus; in [2]) were over 10 µM and 7 µM, respectively.

These data come from ChEMBL document CHEMBL2406962, “Adenosine Dioxolane Nucleoside Phosphoramidates as Antiviral Agents for Human Immunodeficiency and Hepatitis B Viruses” (ACS Med Chem Lett, 2013).
